Laboratory results from ChEMBL document CHEMBL3243962, “Antileukemic activity of derivatives of 1,2-dimethyl-3,4-bis(hydroxymethyl)-5-phenylpyrrole bis(N-methylcarbamate)” (J Med Chem, 1979).
Activity calls are given as the source filed them.

Experiments:
[1] = tested on: Staphylococcus epidermidis; assay: Antimicrobial activity against Staphylococcus epidermidis ATCC 12228 at 1 mg after 24 hrs by disk sensitivity assay; assay type: functional, organism-based
Procedure, shortened: (§1)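 Bacteria grown 24 h in trypticase soy broth; 1 mL used to seed a lawn on trypticase soy agar. Sterile 6 mm paper disks carrying 1 mg test compound placed on agar, incubated 24 h at 37 °C, then zone of inhibition around each disk measured.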

Mus musculus [2] = assay: Toxicity in mouse P388 cells allografted CD2F1 mouse assessed as body weight loss at 100 mg/kg, ip of total 9 doses starting 24 hrs post tumor inoculation measured on day 5 of inoculation relative to control; assay type: organism-based; design: dose 100 mg/kg, route intraperitoneal; conditions: in vivo
Procedure, shortened: (§2)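 Male CD2F1 mice inoculated ip with 6×10^6 P388 leukemia cells. Compounds given ip as distilled water–Tween 80 suspension, nine daily doses starting 24 h after inoculation; six mice per dose group. Treated-minus-control body-weight change (T − C) and toxicity-day survivors recorded on day 5 (4 days after first dose).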

Mus musculus [3] = assay: Toxicity in mouse P388 cells allografted CD2F1 mouse assessed as body weight loss at 50 mg/kg, ip of total 9 doses starting 24 hrs post tumor inoculation measured on day 5 of inoculation relative to control; assay type: organism-based; design: dose 50 mg/kg, route intraperitoneal; conditions: in vivo; procedure, shortened: as §2
Mus musculus [4] = assay: Toxicity in mouse P388 cells allografted CD2F1 mouse assessed as body weight loss at 25 mg/kg, ip of total 9 doses starting 24 hrs post tumor inoculation measured on day 5 of inoculation relative to control; assay type: organism-based; design: dose 25 mg/kg, route intraperitoneal; conditions: in vivo; procedure, shortened: as §2
Mus musculus [5] = assay: Toxicity in mouse P388 cells allografted CD2F1 mouse assessed as body weight loss at 12.5 mg/kg, ip of total 9 doses starting 24 hrs post tumor inoculation measured on day 5 of inoculation relative to control; assay type: organism-based; design: dose 12.5 mg/kg, route intraperitoneal; conditions: in vivo; procedure, shortened: as §2
Mus musculus [6] = assay: Toxicity in mouse P388 cells allografted CD2F1 mouse assessed as body weight loss at 6.25 mg/kg, ip of total 9 doses starting 24 hrs post tumor inoculation measured on day 5 of inoculation relative to control; assay type: organism-based; design: dose 6.25 mg/kg, route intraperitoneal; conditions: in vivo; procedure, shortened: as §2
Mus musculus [7] = assay: Toxicity in mouse P388 cells allografted CD2F1 mouse assessed as mouse survival at 50 mg/kg, ip of total 9 doses starting 24 hrs post tumor inoculation measured on day 5 of inoculation relative to control; assay type: organism-based; design: dose 50 mg/kg, route intraperitoneal; conditions: in vivo
Procedure, shortened: (§3)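 Male CD2F1 mice bearing ip P388 leukemia (6×10^6 cells) were dosed ip with nine daily doses in distilled water–Tween 80 suspension, starting 24 h after inoculation. Survivors per group of 6 were counted on day 5, i.e. 4 days after the first dose. Body-weight change of treated minus control mice was also recorded.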

Mus musculus [8] = assay: Toxicity in mouse P388 cells allografted CD2F1 mouse assessed as mouse survival at 25 mg/kg, ip of total 9 doses starting 24 hrs post tumor inoculation measured on day 5 of inoculation relative to control; assay type: organism-based; design: dose 25 mg/kg, route intraperitoneal; conditions: in vivo; procedure, shortened: as §3
Mus musculus [9] = assay: Toxicity in mouse P388 cells allografted CD2F1 mouse assessed as mouse survival at 12.5 mg/kg, ip of total 9 doses starting 24 hrs post tumor inoculation measured on day 5 of inoculation relative to control; assay type: organism-based; design: dose 12.5 mg/kg, route intraperitoneal; conditions: in vivo; procedure, shortened: as §3
Mus musculus [10] = assay: Toxicity in mouse P388 cells allografted CD2F1 mouse assessed as mouse survival at 6.25 mg/kg, ip of total 9 doses starting 24 hrs post tumor inoculation measured on day 5 of inoculation relative to control; assay type: organism-based; design: dose 6.25 mg/kg, route intraperitoneal; conditions: in vivo; procedure, shortened: as §3
Staphylococcus aureus = assay: Antimicrobial activity against Staphylococcus aureus ATCC 25923 at 1 mg after 24 hrs by disk sensitivity assay; assay type: functional, organism-based; procedure, shortened: as §1
P388 [11] = assay: Antitumor activity against mouse P388 cells allografted in CD2F1 mouse assessed as increase in mouse survival at 100 mg/kg, ip of total 9 doses starting 24 hrs post tumor inoculation measured on day 5 of inoculation relative to control; assay type: functional; conditions: route intraperitoneal
Procedure, shortened: (§4)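 Male CD2F1 mice inoculated ip with 6×10^6 P388 leukemia cells. Dosing was ip as a suspension in distilled water–Tween 80, nine daily doses starting 24 h after inoculation. Activity was read as median survival time of treated vs control mice (% T/C); % T/C ≥ 120 was considered significant. Groups were 6 mice.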

P388 [12] = assay: Antitumor activity against mouse P388 cells allografted in CD2F1 mouse assessed as increase in mouse survival at 50 mg/kg, ip of total 9 doses starting 24 hrs post tumor inoculation measured on day 5 of inoculation relative to control; assay type: functional; conditions: route intraperitoneal; procedure, shortened: as §4
P388 [13] = assay: Antitumor activity against mouse P388 cells allografted in CD2F1 mouse assessed as increase in mouse survival at 25 mg/kg, ip of total 9 doses starting 24 hrs post tumor inoculation measured on day 5 of inoculation relative to control; assay type: functional; conditions: route intraperitoneal; procedure, shortened: as §4
P388 [14] = assay: Antitumor activity against mouse P388 cells allografted in CD2F1 mouse assessed as increase in mouse survival at 12.5 mg/kg, ip of total 9 doses starting 24 hrs post tumor inoculation measured on day 5 of inoculation relative to control; assay type: functional; conditions: route intraperitoneal; procedure, shortened: as §4
P388 [15] = assay: Antitumor activity against mouse P388 cells allografted in CD2F1 mouse assessed as increase in mouse survival at 6.25 mg/kg, ip of total 9 doses starting 24 hrs post tumor inoculation measured on day 5 of inoculation relative to control; assay type: functional; conditions: route intraperitoneal; procedure, shortened: as §4
Mus musculus [16] = assay: Toxicity in mouse P388 cells allografted CD2F1 mouse assessed as mouse survival at 100 mg/kg, ip of total 9 doses starting 24 hrs post tumor inoculation measured on day 5 of inoculation relative to control; assay type: organism-based; design: dose 100 mg/kg, route intraperitoneal; conditions: in vivo; procedure, shortened: as §3

SMILES	Activity [1]	Activity (Mus musculus [2])	Activity (Mus musculus [3])	Activity (Mus musculus [4])	Activity (Mus musculus [5])	Activity (Mus musculus [6])	Activity (Mus musculus [7])	Activity (Mus musculus [8])	Activity (Mus musculus [9])	Activity (Mus musculus [10])	Activity (Staphylococcus aureus)	T/C (P388 [11])	T/C (P388 [12])	T/C (P388 [13])	T/C (P388 [14])	T/C (P388 [15])	Activity (Mus musculus [16])
CNC(=O)OCc1c(COC(=O)NC)c(-c2ccc(OC)cc2)n(C)c1C	Active	5.5 g	4.4 g	3.4 g	3.2 g	2.4 g	Non-toxic	Non-toxic	Non-toxic	Non-toxic	Active	<70%	152%	145%	138%	135%	
CNC(=O)OCc1c(COC(=O)NC)c(-c2ccc(Cl)c(Cl)c2)n(C)c1C	Active	5.9 g	3.2 g	2.4 g	1.7 g	1.7 g	Non-toxic	Non-toxic	Non-toxic	Non-toxic			163%	148%	145%	145%	
CNC(=O)OCc1c(COC(=O)NC)c(-c2ccc(C)cc2)n(C)c1C		1.8 g	4.5 g	3.4 g	3.2 g	1.4 g		Non-toxic	Non-toxic	Non-toxic				144%	144%	138%	Toxic
CNC(=O)OCc1c(COC(=O)NC)c(-c2ccccc2)n(C)c1C		6 g	4.6 g	3.9 g	3.3 g	2.5 g	Non-toxic	Non-toxic	Non-toxic	Non-toxic		<70%	90%	145%	130%	135%	
CNC(=O)OCc1c(COC(=O)NC)c(-c2ccc(F)cc2)n(C)c1C	Active	1.8 g	5.1 g	3.9 g	4.3 g	2.4 g	Non-toxic	Non-toxic	Non-toxic	Non-toxic	Active		132%	150%	130%	134%	Toxic
